Screens deposited in PubChem by several laboratories.
CHOP inh = inhibitors of CHOP induction in ER stress response; CHO-K1 CHOP-promoter luciferase, tunicamycin-induced, 15-18 h; inhibition, % at 10 µM; 220,000 tested, 3.8% active; AID 2732;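 active = compounds that reduced the stress-induced luciferase reporter signal by more than about 70% of percent inhibition, limit read from the data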
XBP1 UPR activ = adaptive UPR (XBP1) activation. activation, % at 20 µM. 330,000 tested, 0.33% active. CHO-XBP1 luciferase reporter, IRE1-XBP1 UPR activation, luminescence; percent of tunicamycin response, DMSO as zero;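 active = versus positive control, 20 µM dose yields 30% or more activation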
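Material: CHO cell line with stable XBP1 luciferase reporter; buffer or medium: F12 medium containing 10% fetal bovine serum; compound: single point, 20 µM final compound, 1% DMSO; incubation: 6 h treatment, 37 °C; measured by: glow luminescence from Steady-Glo reagent; evaluation: activation, % of tunicamycin; control set: tunicamycin high, DMSO low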
NS3 helicase inh = inhibitors of Hepatitis C virus NS3 helicase; AID 1800; NS3 helicase DNA unwinding, Cy5 molecular beacon fluorescence; inhibition, % at 10.9 µM; 290,000 tested, 0.56% active;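 active = inhibition above the mean of all tested compounds plus 3 SD, set per campaign, cut at about 35% in these data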
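assay system = NS3 helicase fragment of HCV | buffer or medium = MOPS pH 6.5, MgCl2, DTT, Tween20, BSA | timing = 60 min unwinding reaction at 25 °C after ATP addition | signal = Cy5 beacon fluorescence read at start and 1 h | read-out basis = % inhibition of unwinding | control set = low DMSO, high thioflavine S at 110 µM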
M18AAP inhibitor = PfM18AAP enzyme inhibition; recombinant PfM18AAP, H-Glu-NHMec fluorogenic cleavage; inhibition, % at 7.35 µM; 290,000 tested, 1.2% active; AID 1822;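 active = inhibition above the campaign mean inhibition over all tested compounds plus 3 SD, cut at about 28% in these data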
p97 inhibitor = human p97 ATPase inhibition | P55072 | recombinant p97 ATPase, Kinase-Glo ATP luminescence, 3 h | inhibition, % at 8 µM | 220,000 tested, 0.42% active; in the data active = inhibition above about 15%
Target sequence (P55072 whole entry, looked up): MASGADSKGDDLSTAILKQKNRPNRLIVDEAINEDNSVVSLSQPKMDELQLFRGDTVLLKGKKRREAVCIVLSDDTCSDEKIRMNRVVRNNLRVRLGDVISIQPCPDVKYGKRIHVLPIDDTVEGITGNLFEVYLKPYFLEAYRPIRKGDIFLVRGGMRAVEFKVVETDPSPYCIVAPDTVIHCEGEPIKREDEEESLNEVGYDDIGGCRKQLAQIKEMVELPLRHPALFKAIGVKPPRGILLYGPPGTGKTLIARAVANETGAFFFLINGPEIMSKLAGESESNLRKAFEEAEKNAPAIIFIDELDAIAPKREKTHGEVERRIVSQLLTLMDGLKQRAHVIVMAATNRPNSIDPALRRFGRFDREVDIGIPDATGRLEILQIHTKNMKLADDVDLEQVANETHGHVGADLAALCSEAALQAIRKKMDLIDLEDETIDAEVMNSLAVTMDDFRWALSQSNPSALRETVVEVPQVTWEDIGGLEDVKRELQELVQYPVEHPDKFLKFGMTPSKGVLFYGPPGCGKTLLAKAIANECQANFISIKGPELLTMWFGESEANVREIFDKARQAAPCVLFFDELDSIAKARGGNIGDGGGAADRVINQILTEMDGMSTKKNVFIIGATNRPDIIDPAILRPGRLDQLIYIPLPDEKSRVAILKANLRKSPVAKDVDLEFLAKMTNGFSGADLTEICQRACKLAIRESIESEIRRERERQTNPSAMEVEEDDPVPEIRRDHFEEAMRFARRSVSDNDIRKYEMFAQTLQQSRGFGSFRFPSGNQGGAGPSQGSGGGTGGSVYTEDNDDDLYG
UPR CHOP act = apoptotic UPR (CHOP) activation. CHO-CHOP luciferase reporter, luminescence; percent of tunicamycin response over DMSO baseline. activation, % at 10 µM. 330,000 tested, 0.34% active. AID 449763;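 active = at 10 µM dose, activation of 40% or more, normalized to positive control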
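Evaluation: % reporter activation, DMSO baseline versus tunicamycin full activation; System: CHO-CHOP luciferase reporter cell line; Input: 500 cells/well; Incubation: 6 h compound treatment, 37 °C; Measured by: Steady-Glo luciferase luminescence; Dosing: one dose, 10 µM in 0.5% DMSO; Buffer or medium: F12 medium, 10% FBS; Benchmarks: positive tunicamycin 10 µg/mL, negative DMSO alone.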
NS3 helicase cf = HCV NS3 helicase inhibition, confirmation assay | NS3 helicase DNA unwinding, Cy5 molecular beacon fluorescence | shares compounds with NS3 helicase inh | 1,600 tested, 31% active | AID 1943 | inhibition, % at 10.9 µM;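 active = inhibition above the mean of all tested compounds plus 3 SD, cutoff set per campaign, cut at about 36% in these data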
FID counter trip = counter-screen for HCV NS3 helicase inhibitors: DNA intercalator displacement | shares compounds with NS3 helicase inh | DNA fluorescent intercalator displacement, fluorescence | inhibition, % at 7.9 µM | 1,600 tested, 4% active; in the data active = inhibition above about 37%;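 note: higher means more displacement of ethidium bromide from the DNA hairpin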
Numbers stand for hits; – = inactive; · = no result shown. Rows were chosen to be rich in hits. Some 4.5% of all compounds tested hit in one or more screens of this group.

SMILES | CHOP inh | XBP1 UPR activ | NS3 helicase inh | M18AAP inhibitor | p97 inhibitor | UPR CHOP act | NS3 helicase cf | FID counter trip
Cc1c(NC(=O)C(C)OC(=O)c2c3c(nc4ccccc24)CCC3)c(=O)n(-c2ccccc2)n1C (configuration not stated) | – | – | 39 | – | – | – | – | –
CC(Oc1ccc2ccccc2c1)C(=O)NNC(=O)Nc1ccccc1 (configuration not stated) | · | – | – | – | · | – | · | ·
COc1ccc(NC(=O)/C(C#N)=C\C=C\c2ccco2)cc1 | – | – | 85 | – | – | – | – | –
CC(=O)OCC1=C(C(=O)O)N2C(=O)C(NC(=O)Cn3nc(C(F)F)c(Cl)c3C)C2SC1 (configuration not stated) | – | – | 40 | – | – | – | – | –
Cc1ccc(C(=O)NNC(=O)CSc2nc(N)cc(N)n2)cc1 | – | – | – | – | – | – | · | ·
CCc1ccccc1NC(=O)CN1CCN(C(=O)CN2C(=O)NC3(CCCC3)C2=O)CC1 | · | – | · | · | · | – | · | ·
CCN(CC)C(=O)c1cccc(NC(=O)C2CCN(C(=O)c3cccs3)CC2)c1 | · | – | · | · | · | – | · | ·
Cc1cccc(-c2oc3ccc(-c4ccc5c(c4)OCO5)cc3c2/C=C/c2ccc(N)cc2)c1 | · | – | 45.2 | – | · | – | – | –
CCOC(=O)C1=C(O)/C(=C\c2ccc(CNC(=O)C(=O)Nc3ccccc3)o2)N=C1C | – | – | 40 | – | – | – | – | –
CCOc1ccc(-n2nc3ccc(N)cc3n2)cc1 | · | – | 44 | – | · | – | – | –
CC1=C(C(=O)OCc2ccccc2)C(c2cccnc2)n2ncnc2N1 (configuration not stated) | – | – | – | – | – | – | · | ·
CCSc1nnc(NC(=O)CSc2nnc(CNC(=O)c3cc(OC)c(OC)c(OC)c3)o2)s1 | – | – | – | – | – | – | · | ·
CC1CCCN(C(=O)c2cccc(S(=O)(=O)Nc3cc(C(F)(F)F)ccc3Cl)c2)C1 (configuration not stated) | – | · | 44.3 | – | – | · | 57.0 | –
O=S(=O)(Nc1nccs1)c1ccc(Br)cc1 | – | – | – | – | – | – | · | ·
CC(C)C[C@H](NC(=O)C1OC1C(=O)O)C(=O)NCCCCN=C(N)N (some centres not stated) | – | · | · | · | · | · | · | ·
N=C1CCC(=N)c2c1c(O)c1ccccc1c2O | – | – | 43.2 | – | – | – | 49.7 | –
O=C(O)CCc1ccc(-c2ccc(Cl)cc2)n1Cc1ccco1 | – | – | 36 | – | – | – | 68 | –
Cc1ccc(S(=O)(=O)NCCn2cnc([N+](=O)[O-])n2)cc1 | · | – | – | – | · | – | · | ·
Cc1ccc(NC(=O)CN2C(=O)S/C(=C\C(=O)Nc3ccc(Cl)cc3)C2=O)cc1 | – | · | 41 | – | – | · | – | –
Cc1cccc2[nH]c(CN(C)C(=O)CC3C(=O)NCCN3CC(C)(C)C)nc12 (configuration not stated) | – | – | – | – | – | – | · | ·
Cc1oc2ccc(O)cc2c1C(=O)c1ccc(F)cc1 | · | – | · | · | · | – | · | ·
COc1ccc(-c2nn3c(-c4ccccc4)nnc3s2)cc1 | – | – | – | – | – | – | · | ·
O=S(=O)(c1ccc(Cl)cc1)N1CCNCC1 | – | – | – | – | – | – | · | ·
C[C@H](Cc1ccccc1)Nc1ncnc2c1ncn2[C@@H]1O[C@H](CO)[C@H](O)C1O (some centres not stated) | – | · | · | · | · | · | · | ·
Cc1ccc(C(=O)Cn2c(NCCO)nc3ccccc32)cc1 | – | – | – | – | – | – | · | ·
CN1CCN(CC(=O)N(C)c2nc(-c3ccccc3)cs2)CC1 | – | – | 49 | – | – | – | – | –
COc1cc(C(=O)N/C(=C/c2ccc(F)cc2)C(=O)NC(C(=O)O)c2ccccc2)cc(OC)c1OC (configuration not stated) | · | – | 37 | – | · | – | – | –
CCCSc1nc(C)c(-c2csc(C(C#N)=C3CCCC3)n2)cc1C#N | – | – | 52 | – | – | – | – | –
Cc1ccccc1NC(=O)Cc1nnc(SCC(=O)NC2CCCC2)n1C | · | – | – | – | · | – | · | ·
O=C(Nc1cccc(-n2cnnn2)c1)c1cc(Cl)ccc1Cl | · | – | – | – | · | – | · | ·
